According to ChEMBL document CHEMBL4765386, “Discovery of tertiary amide derivatives incorporating benzothiazole moiety as anti-gastric cancer agents in vitro via inhibiting tubulin polymerization and activating the Hippo signaling pathway” (Eur J Med Chem, 2020):
Activity calls are given as the source filed them. The calls are words filed in the database; no cut-off is given here.

Experiments:
[1] = test system: MGC-803; experiment: Activation of Hippo signaling pathway in human […] cells assessed as decrease in Bcl-2 expression incubated for 48 hrs by Western blot analysis; format: cell-based; conditions: filed as activator, dose 20-60 nM
In short: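 Western blot on gastric cancer cells exposed to compound or DMSO at 20, 40 and 60 nM for 48 h. Cells were lysed, then the denatured lysates were separated by SDS-PAGE and transferred to PVDF. Membranes were blocked and probed with primary and then secondary antibodies. Hippo pathway proteins were detected.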

[2] = test system: SGC-7901; experiment: Induction of apoptosis in human SGC-7901 cells assessed as upregulation of Bax at 20 to 60 nM incubated for 48 hrs by Western blot analysis; format: functional, cell-based; conditions: dose 20-60 nM
In short: (§1)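 Cells grown in RPMI-1640 with 10% FBS, penicillin/streptomycin at 37 °C, 5% CO2. Exposure to 20, 40 or 60 nM for 48 h alongside DMSO control. Lysates denatured, resolved by SDS-PAGE, transferred to PVDF, blocked, then probed with primary and secondary antibodies.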

[3] = test system: MGC-803; experiment: Induction of apoptosis in human MGC-803 cells assessed as upregulation of Noxa at 20 to 60 nM incubated for 48 hrs by Western blot analysis; format: functional, cell-based; conditions: dose 20-60 nM
In short: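 Western blot on MGC-803 and SGC-7901 cells given 20, 40 and 60 nM compound or DMSO for 48 h. Denatured lysates were run on SDS-PAGE and transferred to PVDF, then probed with primary and secondary antibodies to detect apoptosis-related proteins.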

[4] = test system: SGC-7901; experiment: Induction of apoptosis in human SGC-7901 cells assessed as increase in caspase-3 cleavage at 20 to 60 nM incubated for 48 hrs by Western blot analysis; format: functional, cell-based; conditions: dose 20-60 nM; in short: as §1
[5] = test system: MGC-803; experiment: Induction of apoptosis in human MGC-803 cells assessed as early apoptotic cells at 40 nM incubated for 48 hrs by annexin V-FITC and PI staining based flow cytometry analysis (reference value: 2.9 %); format: functional

Question: How did the Activity [1] turn out when `COc1ccc(CN(C(=O)CSc2nc3ccccc3s2)c2cc(OC)c(OC)c(OC)c2)cc1O` was run?
Answer: Its Activity is “Dose-dependent effect”.

Question: And the Activity [2]?
Answer: The Activity was “Active”.

Question: And the Activity [3]?
Answer: Its Activity is “Active”.

Question: And the Activity [4]?
Answer: The Activity was “Active”.

Question: What about the Activity [5] of the same molecule?
Answer: Its Activity is 10.2%.
